Results on 10 molecules are retold here after ChEMBL document CHEMBL4428122, “Design, synthesis, and biological characterization of novel PEG-linked dimeric modulators for CXCR4” (Bioorg Med Chem, 2016).

For series [1], the target named is T1, C-X-C chemokine receptor type 4 (Homo sapiens, UniProt P61073). In words: Agonist activity at CXCR4 in human SupT1 cells assessed as increase in Ca2+ influx by fura-2/AM dye-based fluorescence analysis. In kind it is functional, cell-based. Summed up: (§1)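 They were loaded at 10^7 cells/mL with 2 μM fura-2/AM and 5 μM probenecid for 30 min, then resuspended at 2 × 10^6 cells/mL. After a 2 min baseline, peptide was added. Ex 340/380 nm, em 510 nm.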

The target of series [2] is T1, C-X-C chemokine receptor type 4. In words: Binding affinity to CXCR4 (unknown origin) expressed in CHO cells measured after 40 mins by 12G5 antibody competition assay. In kind it is cell-based.
Series [3] shares this target. In words: Antagonist activity at CXCR4 in human SupT1 cells assessed as inhibition of CXCL12-induced Ca2+ influx preincubated for 2 to 3 mins prior CXCL12-stimulation by fura-2/AM dye-based fluorescence analysis. It counts as functional, cell-based. The procedure, abridged:
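Fura-2/AM-loaded SUP-T1 cells (2 μM dye, 5 μM probenecid, 30 min; 2 × 10^6 cells/mL in Hepes pH 7.4 saline with Ca2+/Mg2+, glucose, 0.025% BSA) were pre-incubated with peptide for 2–3 min, then stimulated with SDF-1α. Fluorescence was read at ex 340/380 nm, em 510 nm.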

For series [4] the target is unchanged. In words: Antagonist activity at CXCR4 in human SupT1 cells assessed as inhibition of CXCL12-induced cell migration at 100 nM preincubated for 2 hrs followed by CXCL12 addition measured after 3 hrs by Cell titer-Blue reagent-based transwell assay. Summed up:
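SUP-T1 cells were washed in RPMI1640 with 0.5% BSA, and 1 × 10^6 cells were incubated with peptide for 2 h. Cells were then seeded in upper transwell chambers (5 μm pores) over a lower chamber with 10 nM SDF-1α, or buffer alone for background. Migration ran 3 h at 37°C. Migrated cells were expressed as % of seeded cells. At least three independent experiments, mean ± S.E.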

In the next series the test system is SUP-T1. In words: Cytotoxicity against human SupT1 cells at 100 nM. In kind it is cell-based. The settings on record: sup-t1, 0.1 µM.
Series [5] concerns the target T1, C-X-C chemokine receptor type 4. In words: Agonist activity at CXCR4 in human SupT1 cells assessed as increase Ca2+ influx at 2 uM by fura-2/AM dye-based fluorescence analysis. In kind it is functional, cell-based. The procedure, abridged: as §1

Active and inactive are the calls of the source. No cut-off for these calls is given here. Non-standard residues stand in square brackets, D forms with d. Residues, ends and D or L forms follow the SMILES beside them.

T1 sequence (P61073 whole entry): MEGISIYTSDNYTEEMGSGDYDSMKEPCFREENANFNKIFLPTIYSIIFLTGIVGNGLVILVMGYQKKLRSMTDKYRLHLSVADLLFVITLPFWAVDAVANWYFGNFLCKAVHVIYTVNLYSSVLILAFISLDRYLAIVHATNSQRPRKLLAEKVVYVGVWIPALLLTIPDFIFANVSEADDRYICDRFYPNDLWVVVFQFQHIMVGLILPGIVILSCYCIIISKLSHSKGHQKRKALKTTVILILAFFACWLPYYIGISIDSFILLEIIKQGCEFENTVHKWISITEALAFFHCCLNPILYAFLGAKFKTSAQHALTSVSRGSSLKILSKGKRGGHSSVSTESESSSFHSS

In the case of `CC(C)C[C@@H](N)C(=O)NCC(=O)N[C@H](C)C(=O)N[C@H](CO)C(=O)N[C@H](Cc1c[nH]c2ccccc12)C(=O)N[C@H](Cc1cnc[nH]1)C(=O)N[C@H](CCCNC(=N)N)C(=O)N1CCC[C@@H]1C(=O)N[C@H](CC(=O)O)C(=O)N[C@H](CCCCN)C(=O)NCCOCCOCCOCCOCCOCCC(=O)N[C@@H](CCCCNC(=O)CCOCCOCCOCCOCCOCCNC(=O)[C@H](CCCNC(=N)N)NC(=O)[C@H](Cc1ccc(O)cc1)NC(=O)[C@H](CO)NC(=O)[C@H](CC(C)C)NC(=O)[C@H](CO)NC(=O)[C@@H](NC(=O)[C@@H]1CCCN1C(=O)[C@@H](N)CCCCN)C(C)C)C(N)=O`, the outcome in series [1] was inactive.
Regarding H-KPVSLSYR-OH, the IC50 result in series [2] (cho) is “Not Active”.
Consider `CC(C)C[C@@H](N)C(=O)NCC(=O)N[C@H](C)C(=O)N[C@H](CO)C(=O)N[C@H](Cc1c[nH]c2ccccc12)C(=O)N[C@H](Cc1cnc[nH]1)C(=O)N[C@H](CCCNC(=N)N)C(=O)N[C@H](C)C(=O)N[C@H](CC(=O)O)C(=O)N[C@H](CCCCN)C(=O)NCCOCCOCCOCCC(=O)NCCCC[C@H](NC(=O)CCOCCOCCOCCNC(=O)[C@@H](CCCCN)NC(=O)[C@@H](CC(=O)O)NC(=O)[C@@H](C)NC(=O)[C@@H](CCCNC(=N)N)NC(=O)[C@@H](Cc1cnc[nH]1)NC(=O)[C@@H](Cc1c[nH]c2ccccc12)NC(=O)[C@@H](CO)NC(=O)[C@@H](C)NC(=O)CNC(=O)[C@H](N)CC(C)C)C(N)=O`, for which, in series [3], the “antagonist activity (qualitative)” value was “Active”. For the same molecule, the inhibition in series [4] came out at 23%. The Activity result in the series with SUP-T1 is given as “Non-Toxic”.
Turning to `CC(C)C[C@@H](N)C(=O)NCC(=O)N[C@H](C)C(=O)N[C@H](CO)C(=O)N[C@H](Cc1c[nH]c2ccccc12)C(=O)N[C@H](Cc1cnc[nH]1)C(=O)N[C@H](CCCNC(=N)N)C(=O)N1CCC[C@@H]1C(=O)N[C@H](CC(=O)O)C(=O)N[C@H](CCCCN)C(=O)N[C@H](CCCCNC(=O)[C@H](CCCNC(=N)N)NC(=O)[C@H](Cc1ccc(O)cc1)NC(=O)[C@H](CO)NC(=O)[C@H](CC(C)C)NC(=O)[C@H](CO)NC(=O)[C@@H](NC(=O)[C@@H]1CCCN1C(=O)[C@@H](N)CCCCN)C(C)C)C(N)=O`, the IC50 in series [2] (read-out: IC50) came out at 502 nM. The outcome in series [1] was Active.
For the molecule `CC(C)C[C@@H](N)C(=O)NCC(=O)N[C@H](C)C(=O)N[C@H](CO)C(=O)N[C@H](Cc1c[nH]c2ccccc12)C(=O)N[C@H](Cc1cnc[nH]1)C(=O)N[C@H](CCCNC(=N)N)C(=O)N1CCC[C@@H]1C(=O)N[C@H](CC(=O)O)C(=O)N[C@H](CCCCN)C(=O)O` (H-[dL]G[dA][dS][dW][dH][dR][dP][dD][dK]-OH), the IC50 in series [2] (read-out: IC50) is 2000 nM.
Take `CC(C)C[C@@H](N)C(=O)NCC(=O)N[C@H](C)C(=O)N[C@H](CO)C(=O)N[C@H](Cc1c[nH]c2ccccc12)C(=O)N[C@H](Cc1cnc[nH]1)C(=O)N[C@H](CCCNC(=N)N)C(=O)N1CCC[C@@H]1C(=O)N[C@H](CC(=O)O)C(=O)N[C@H](CCCCN)C(=O)NCCOCCOCCOCCC(=O)N[C@@H](CCCCNC(=O)CCOCCOCCOCCNC(=O)[C@H](CCCNC(=N)N)NC(=O)[C@H](Cc1ccc(O)cc1)NC(=O)[C@H](CO)NC(=O)[C@H](CC(C)C)NC(=O)[C@H](CO)NC(=O)[C@@H](NC(=O)[C@@H]1CCCN1C(=O)[C@@H](N)CCCCN)C(C)C)C(N)=O`: the outcome in series [5] was Active.
`CC(C)C[C@@H](N)C(=O)NCC(=O)N[C@H](C)C(=O)N[C@H](CO)C(=O)N[C@H](Cc1c[nH]c2ccccc12)C(=O)N[C@H](Cc1cnc[nH]1)C(=O)N[C@H](CCCNC(=N)N)C(=O)N1CCC[C@@H]1C(=O)N[C@H](CC(=O)O)C(=O)N[C@H](CCCCN)C(=O)NC(=O)[C@@H](CCCCN)NC(=O)[C@@H](CC(=O)O)NC(=O)[C@H]1CCCN1C(=O)[C@@H](CCCNC(=N)N)NC(=O)[C@@H](Cc1cnc[nH]1)NC(=O)[C@@H](Cc1c[nH]c2ccccc12)NC(=O)[C@@H](CO)NC(=O)[C@@H](C)NC(=O)CNC(=O)[C@H](N)CC(C)C`: the IC50 in series [2] (read-out: IC50) stood at 462 nM.
Regarding `CC(C)C[C@@H](N)C(=O)NCC(=O)N[C@H](C)C(=O)N[C@H](CO)C(=O)N[C@H](Cc1c[nH]c2ccccc12)C(=O)N[C@H](Cc1cnc[nH]1)C(=O)N[C@H](CCCNC(=N)N)C(=O)N1CCC[C@@H]1C(=O)NCCOCCOCCOCCC(=O)NCCCC[C@H](NC(=O)CCOCCOCCOCCNC(=O)[C@H]1CCCN1C(=O)[C@@H](CCCNC(=N)N)NC(=O)[C@@H](Cc1cnc[nH]1)NC(=O)[C@@H](Cc1c[nH]c2ccccc12)NC(=O)[C@@H](CO)NC(=O)[C@@H](C)NC(=O)CNC(=O)[C@H](N)CC(C)C)C(N)=O`, the “antagonist activity (qualitative)” value in series [3] was “Active”. For the same molecule, the inhibition in series [4] was 28%. For the same molecule, the Activity entry in the series on SUP-T1 is “Non-Toxic”.
Regarding `CC(C)C[C@@H](N)C(=O)NCC(=O)N[C@H](C)C(=O)N[C@H](CO)C(=O)N[C@H](Cc1c[nH]c2ccccc12)C(=O)N[C@H](Cc1cnc[nH]1)C(=O)N[C@H](CCCNC(=N)N)C(=O)N1CCC[C@@H]1C(=O)N[C@H](CC(=O)O)C(=O)N[C@H](CCCCN)C(=O)NCCOCCOCCOCCC(=O)N[C@@H](CCCCNC(=O)CCOCCOCCOCCOCCOCCNC(=O)[C@H](CO)NC(=O)[C@H](CC(C)C)NC(=O)[C@H](CO)NC(=O)[C@@H](NC(=O)[C@@H]1CCCN1C(=O)[C@@H](N)CCCCN)C(C)C)C(N)=O`, the result in series [1] was inactive.
For the molecule `CC(C)C[C@@H](N)C(=O)NCC(=O)N[C@H](C)C(=O)N[C@H](CO)C(=O)N[C@H](Cc1c[nH]c2ccccc12)C(=O)N[C@H](Cc1cnc[nH]1)C(=O)N[C@H](CCCNC(=N)N)C(=O)N1CCC[C@@H]1C(=O)N[C@H](CC(=O)O)C(=O)N[C@H](CCCCN)C(=O)NCCOCCOCCOCCC(=O)N[C@@H](CCCCNC(=O)CCOCCOCCOCCNC(=O)[C@H](CC(C)C)NC(=O)[C@H](CO)NC(=O)[C@@H](NC(=O)[C@@H]1CCCN1C(=O)[C@@H](N)CCCCN)C(C)C)C(N)=O`, the result in series [1] was inactive.
